Data as given in ChEMBL document CHEMBL1131108, “Phenothiazine inhibitors of trypanothione reductase as potential antitrypanosomal and antileishmanial drugs” (J Med Chem, 1998).

Legend:
[1] = molecular target: T1, Glutathione reductase, mitochondrial (Homo sapiens, UniProt P00390); experiment: Inhibitory activity against human erythrocyte glutathione reductase; '*' indicates No inhibition
T1 sequence (P00390 whole entry): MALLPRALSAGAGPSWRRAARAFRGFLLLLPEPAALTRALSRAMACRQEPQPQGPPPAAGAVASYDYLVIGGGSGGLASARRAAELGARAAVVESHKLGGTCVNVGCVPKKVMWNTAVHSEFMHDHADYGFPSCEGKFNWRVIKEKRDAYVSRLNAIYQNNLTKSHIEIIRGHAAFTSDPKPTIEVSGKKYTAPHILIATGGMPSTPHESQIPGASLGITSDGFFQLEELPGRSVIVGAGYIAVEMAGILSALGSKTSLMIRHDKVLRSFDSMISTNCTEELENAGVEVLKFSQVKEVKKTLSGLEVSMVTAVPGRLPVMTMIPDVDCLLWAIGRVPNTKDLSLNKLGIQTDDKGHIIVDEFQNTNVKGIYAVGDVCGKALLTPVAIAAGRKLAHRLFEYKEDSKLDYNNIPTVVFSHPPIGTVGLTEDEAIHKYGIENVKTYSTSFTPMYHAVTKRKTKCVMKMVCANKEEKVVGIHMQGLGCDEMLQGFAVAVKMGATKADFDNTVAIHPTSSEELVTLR
Outline: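 Enzyme was isolated from human erythrocytes and assayed spectrophotometrically at 340 nm under literature conditions. Compounds were tested up to 1 mM, or 0.1 mM where solubility was limited.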

[2] = species: Mus musculus; experiment: Effective dose against Leishmania donovani (Leishmania donovani) amastigotes in mouse peritoneal macrophages; assay type: functional; conditions: read-out: ED50 (the source's name)
Outline: (§1)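 Mouse peritoneal macrophages kept on chamber slides in RPMI 1640 with 10% heat-inactivated foetal calf serum, 37 °C, 5% CO2, and infected with L. donovani MHOM/ET/69/L82 amastigotes taken from infected hamster spleens. After 24 h, compounds were added in a 3-fold dilution series in quadruplicate for 5 days. Slides were methanol-fixed and Giemsa-stained, then scored for the proportion of infected macrophages.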

[3] = species: Mus musculus; experiment: Effective dose against Trypanosoma cruzi (Trypanosoma cruzi) trypomastigotes in mouse peritoneal macrophages; assay type: functional; conditions: read-out: ED50 (the source's name)
[4] = molecular target: T2, Trypanothione reductase (Trypanosoma cruzi, UniProt P28593); experiment: Inhibitory activity against recombinant Trypanosoma cruzi (Trypanosoma cruzi) Trypanothione reductase; conditions: read-out: I50
Outline: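 Recombinant T. cruzi TR, overexpressed in E. coli JM109 and homogeneous by SDS-PAGE, was used at about 0.3 µg/mL. Assay at 25 °C in 0.02 M HEPES pH 7.25 with 0.15 M KCl, 1 mM EDTA, 0.12 mM trypanothione disulfide and 0.1 mM NADPH, read at 340 nm. I50 came from nonlinear least-squares fitting of velocity versus inhibitor concentration using the linear competitive inhibition equation.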

[5] = tested on: Trypanosoma brucei; experiment: Effective dose against Trypanosoma brucei) bloodstream form trypomastigotes; conditions: read-out: ED50 (the source's name)
[6] = species: Mus musculus; experiment: Effective dose against Trypanosoma cruzi (Trypanosoma cruzi) trypomastigotes in mouse peritoneal macrophages; Range is 10-30 uM; assay type: functional; conditions: read-out: ED50 (the source's name)
[7] = tested on: Trypanosoma brucei; experiment: Effective dose against Trypanosoma brucei) bloodstream form trypomastigotes in HMI-9 medium; conditions: read-out: ED50 (the source's name)
[8] = molecular target: T2, Trypanothione reductase; experiment: Inhibitory activity against recombinant Trypanosoma cruzi (Trypanosoma cruzi) Trypanothione reductase (linear competitive type)
[9] = species: Mus musculus; experiment: Effective dose against Leishmania donovani (Leishmania donovani) amastigotes in mouse peritoneal macrophages; Range is 10-30 uM; assay type: functional; conditions: read-out: ED50 (the source's name); outline: as §1
[10] = species: Mus musculus; experiment: Effective dose against Trypanosoma uM; assay type: functional
[11] = species: Mus musculus; experiment: Effective dose against Leishmania donovani (Leishmania donovani) amastigotes in mouse peritoneal macrophages; Toxic to the macrophages; assay type: functional, organism-based
Outline: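 Mouse peritoneal macrophages in RPMI 1640 + 10% heat-inactivated FCS, 37 °C, 5% CO2, infected with L. donovani (MHOM/ET/69/L82) amastigotes from infected hamster spleens. Compounds added 24 h post-infection in 3-fold dilutions, quadruplicate, for 5 days. Slides methanol-fixed, Giemsa-stained; proportion of infected macrophages scored.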

[12] = species: Mus musculus; experiment: Effective dose against Trypanosoma cruzi (Trypanosoma cruzi) trypomastigotes in mouse peritoneal macrophages; Toxic to the macrophages; assay type: functional, organism-based
Outline: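 T. cruzi (MHOM/BR/00/Y) trypomastigotes from infected L6 rat myoblast cultures infect mouse peritoneal macrophages at 5 parasites:1 macrophage, 37 °C, 5% CO2/air. Compounds in fresh medium 24 h post-infection, 3-fold dilutions, quadruplicate, 3 days. Cultures fixed, Giemsa-stained; proportion of infected macrophages scored.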

[13] = tested on: Trypanosoma brucei; experiment: Effective dose against Trypanosoma brucei) bloodstream form trypomastigotes; <3, >1; conditions: read-out: ED50 (the source's name)
[14] = molecular target: T2, Trypanothione reductase; experiment: Inhibitory activity against recombinant Trypanosoma cruzi (Trypanosoma cruzi) Trypanothione reductase; No inhibition at 1000 uM
[15] = species: Mus musculus; experiment: Effective dose against […]; Toxic to the macrophages; assay type: functional
[16] = species: Mus musculus; experiment: Effective dose against Trypanosoma […]) trypomastigotes in mouse peritoneal macrophages; assay type: functional; conditions: read-out: ED50 (the source's name)

T2 sequence (P28593 whole entry): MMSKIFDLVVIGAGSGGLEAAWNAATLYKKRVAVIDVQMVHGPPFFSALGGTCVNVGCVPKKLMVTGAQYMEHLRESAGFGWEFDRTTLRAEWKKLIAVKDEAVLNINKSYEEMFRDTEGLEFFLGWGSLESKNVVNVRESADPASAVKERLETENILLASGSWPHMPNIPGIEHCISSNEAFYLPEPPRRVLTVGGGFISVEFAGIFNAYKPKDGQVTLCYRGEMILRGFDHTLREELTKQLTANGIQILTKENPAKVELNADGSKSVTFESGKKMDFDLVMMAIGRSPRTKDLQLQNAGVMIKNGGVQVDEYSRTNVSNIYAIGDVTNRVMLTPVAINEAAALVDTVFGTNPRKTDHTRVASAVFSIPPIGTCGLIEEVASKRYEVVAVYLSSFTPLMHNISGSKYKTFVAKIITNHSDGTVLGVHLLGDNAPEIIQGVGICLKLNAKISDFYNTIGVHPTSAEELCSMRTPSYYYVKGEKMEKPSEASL

SMILES | I50 [1] | EC50 [2] | EC50 [3] | IC50 [4] | also measured
CN(C)CCCN1c2ccccc2Sc2ccc(COc3ccc(C(C)(C)C)cc3)cc21 | Not Active | > 30 µM | > 30 µM | 161 µM | EC50 [5]: > 30 µM
CNCCCN1c2ccccc2Sc2ccc(Cl)cc21 [NOR1-CHLORPROMAZINE] | Not Active |  |  | 126 µM | 
CCN(CC)CCCC(=O)N1c2ccccc2Sc2ccc(Cl)cc21 |  |  |  | 320 µM | 
O=C(CBr)N1c2ccccc2Sc2ccc(Cl)cc21 |  | 5.97 µM |  | 251 µM | EC50 [6]: 10 µM; EC50 [7]: 0.97 µM
CN1CCN(CCCN2c3ccccc3Sc3ccc(C(F)(F)F)cc32)CC1 [TRIFLUOPERAZINE] | Not Active |  |  | 72 µM | Ki [8]: 23 µM
CCCC(=O)c1ccc2c(c1)N(CCCN(C)C)c1ccccc1S2 |  |  | > 30 µM | 301 µM | EC50 [9]: 10 µM; EC50 [7]: 3.26 µM
O=C(CCl)N1c2ccccc2Sc2ccc(Cl)cc21 |  |  |  | 862 µM | 
CO/N=C(/C)c1ccc2c(c1)N(CCCN(C)C)c1ccccc1S2 |  | > 30 µM | > 30 µM | 351 µM | ED50 [10]: 10 µM
CN(C)CCCN1c2ccccc2[S+]([O-])c2ccc(Cl)cc21 (stereo not given) [CHLOROPROMAZINE SULFOXIDE] | Not Active |  |  | 76.6 µM | 
CC(=O)c1ccc2c(c1)N(C(C)=O)c1cc(C(C)=O)ccc1S2 |  | > 30 µM | > 30 µM | 49.1 µM | EC50 [7]: > 30 µM
CN(C)CCCN1c2ccccc2Sc2ccc(CN)cc21 |  |  |  | 219 µM | ED50 [11]: Toxic; ED50 [12]: Toxic; EC50 [7]: 0.37 µM
CN(C)CCCN1c2ccccc2Sc2ccc(CO)cc21 | Not Active |  |  | 1190 µM | 
O=C(O)CCC(=O)N1c2ccccc2Sc2ccc(Cl)cc21 |  |  |  | 1480 µM | 
CCCCCC(=O)c1ccc2c(c1)N(CCCN(C)C)c1ccccc1S2 |  |  |  | 171 µM | EC50 [7]: > 30 µM
CCC(=O)c1ccc2c(c1)N(CCCN(C)C)c1ccccc1S2 |  | > 30 µM | > 30 µM | 357 µM | EC50 [7]: 10.1 µM
CC(=O)c1ccc2c(c1)N(CCCN(C)C)c1cc(C(C)=O)ccc1S2 |  | > 30 µM | > 30 µM | 472 µM | ED50 [10]: 10 µM
CC(=O)c1ccc2c(c1)N(C(C)=O)c1cc(Cl)ccc1S2 |  | > 30 µM | > 30 µM | 402 µM | EC50 [7]: > 30 µM
CN(C)C(C)(C)CN1c2ccccc2Sc2ccccc21 | Not Active |  |  | 1180 µM | 
CN(C)CCCN1c2ccccc2Sc2ccc(Cl)cc21 [CHLORPROMAZINE] | Not Active | 4.9 µM | > 10 µM | 35.4 µM | Ki [8]: 10.8 µM; EC50 [5]: 3.69 µM
CC(=O)c1ccc2c(c1)N(CCCN(C)C)c1ccccc1S2 [ACEPROMAZINE] |  |  |  | 502 µM | ED50 [11]: Toxic; ED50 [12]: Toxic; EC50 [7]: 6.42 µM
CC(CN(C)C)CN1c2ccccc2Sc2ccccc21 (stereo not given) [METHYLPROMAZINE] | Not Active |  |  | 249 µM | Ki [8]: 127 µM
NCCCN1c2ccccc2Sc2ccccc21 | Not Active | 3.3 µM | 54.9 µM | 1410 µM | EC50 [5]: 3.83 µM
NCCCN1c2ccccc2Sc2ccc(Cl)cc21 [NOR2-CHLORPROMAZINE] | Not Active | 10 µM | 5.9 µM | 139 µM | EC50 [13]: < 3 µM
CN(C)CCCN1c2ccccc2Sc2ccc(C(=O)O)cc21 | Not Active |  |  | 3910 µM | 
N=C(N)CCN1c2ccccc2Sc2ccccc21 |  |  |  | 992 µM | 
CN(C)CCCN1c2ccccc2Sc2ccccc21 [PROMAZINE] | Not Active |  |  | 108 µM | Ki [8]: 59.1 µM

SMILES | I50 [1] | EC50 [2] | EC50 [3] | IC50 [4] | also measured
O=C(CCC(=O)N1c2ccccc2Sc2ccc(Cl)cc21)NCc1ccccc1 |  | > 30 µM | > 30 µM | 188 µM | EC50 [7]: > 30 µM
c1ccc2c(c1)Nc1ccccc1S2 [PHENOTHIAZINE] |  |  |  |  | I50 [14]: No inhibition
CC(CN1c2ccccc2Sc2ccccc21)N(C)C (stereo not given) [PROMETHAZINE] | Not Active |  |  | 271 µM | Ki [8]: 216 µM
CCCC(=O)N1c2ccccc2Sc2ccc(Cl)cc21 |  | > 30 µM | > 30 µM | 95 µM | EC50 [7]: > 30 µM
CN(C)CCCN1c2ccccc2Sc2c(Cl)cccc21 | Not Active | 48.4 µM | 29.5 µM | 765 µM | EC50 [5]: 3.01 µM
CN(C)CCCN1c2ccccc2Sc2ccc(/C=N/O)cc21 |  | > 30 µM |  | 145 µM | EC50 [6]: 10 µM; EC50 [7]: 7.35 µM
CC(=O)c1ccc2c(c1)N(C(C)=O)c1ccccc1S2 | Not Active |  |  | 2810 µM | 
CCN(CC)CCCCCC(=O)N1c2ccccc2Sc2ccc(Cl)cc21 |  |  |  | 457 µM | 
CNCCCN1c2ccccc2Sc2ccccc21 | Not Active |  |  | 1030 µM | 
O=C(CNc1ccccc1)N1c2ccccc2Sc2ccc(Cl)cc21 |  |  |  | 256 µM | 
O=C(CCC(=O)N1c2ccccc2Sc2ccc(Cl)cc21)NNc1ccccc1 |  | 34.2 µM |  | 151 µM | ED50 [15]: Toxic; EC50 [7]: 15.2 µM
COC(=O)c1ccc2c(c1)N(CCCN(C)C)c1ccccc1S2 | Not Active |  |  | 348 µM | 
C/C(=N/OCc1ccccc1)c1ccc2c(c1)N(CCCN(C)C)c1ccccc1S2 |  | 16.5 µM | > 30 µM | 204 µM | EC50 [16]: 1.56 µM
CCCN1CCN(CCCN2c3ccccc3Sc3ccc(Cl)cc32)CC1 | Not Active |  |  | 95.5 µM | Ki [8]: 18.7 µM
CN(C)CCN1c2ccccc2Sc2ccc(Cl)cc21 [CHOLRPHENETHAZINE] | Not Active |  |  | 150 µM | 
CCN(CC)CCN1c2ccccc2Sc2ccc(Cl)cc21 | Not Active |  |  | 81.3 µM | 
OCCN1CCN(CCCN2c3ccccc3Sc3ccc(C(F)(F)F)cc32)CC1 [FLUPHENAZINE] | Not Active | > 30 µM | > 30 µM | 73.7 µM | Ki [8]: 21.2 µM; EC50 [5]: > 30 µM
CCN(CC)CC(=O)N1c2ccccc2Sc2ccc(Cl)cc21 |  |  |  | 829 µM | 
CN(C)CCCN1c2ccccc2Sc2ccc(C(N)=O)cc21 | Not Active |  |  | 458 µM | 
CCN(CC)CCC(=O)N1c2ccccc2Sc2ccc(Cl)cc21 [CHLORACYZINE] |  |  |  | 802 µM | 
CC(=O)c1ccc2c(c1)N(CCCN(C)C)c1cc(Cl)ccc1S2 |  | 12.1 µM | > 30 µM | 175 µM | EC50 [7]: 1.29 µM
CC(=O)N1c2ccccc2Sc2ccc(C(=O)CCl)cc21 |  |  |  | 436 µM | 
N=C(N)CCN1c2ccccc2Sc2ccc(Cl)cc21 |  |  |  | 307 µM | 
C/C(=N\OCc1ccccc1)c1ccc2c(c1)N(CCCN(C)C)c1cc(Cl)ccc1S2 |  | 6.78 µM | > 30 µM | 199 µM | EC50 [16]: 3.5 µM
CN(C)CCCN1c2ccccc2Sc2ccc(C(F)(F)F)cc21 [TRIFLUPROMAZINE] | Not Active |  |  | 110 µM | Ki [8]: 30.2 µM; EC50 [5]: 3.2 µM
